Results gathered from unrelated publications.
Lines come from different studies, so protocols differ. pIC50, pKd, pKi: −log10 of the molar value.
WDR5: WD repeat-containing protein 5 (WDR5, Homo sapiens, UniProt P61964)
OfChi-h: Chitinase (OfChi-h, Ostrinia furnacalis, UniProt Q4AE59)
F10: Coagulation factor X (F10, Homo sapiens, UniProt P00742)
SLC22A12: Solute carrier family 22 member 12 (SLC22A12, Homo sapiens, UniProt Q96S37)

Compound	target	read-out	action	method	notes	measurement	value
C[C@@H]1CN(c2ccc(-c3cc(C(=O)NCCOCCOCCOCCOCCOCCOCCNC(=O)/C=C/c4[nH]cc(C(=O)N[C@@H](CC(N)=O)c5ccc(F)c(Cl)c5)c4-c4ccc(Cl)cc4F)ccc3F)cc2NC(=O)c2ccc(F)cc2C(F)(F)F)C[C@H](C)N1C	WDR5	binding	–	SPR	–	pKd	7.09
C=CS(=O)(=O)c1ccc(Nc2nc(OCC3CCCCC3)c3nc[nH]c3n2)cc1	Gasdermin-D (GSDMD, Homo sapiens, UniProt P57764)	binding	–	MST	–	pKd	4.44
CCNC(=O)N1CCN(c2nc(NC3CCN(C(=O)[C@@H](CCc4ccc(OC)cc4)NC(=O)[C@@H]4CCCCN4C(=O)C(=O)C(C)(C)CC)CC3)nc(N(Cc3cnn(C)c3)C3CC3)n2)CC1	Bromodomain-containing protein 9 (BRD9, Homo sapiens, UniProt Q9H8M2)	binding	–	SPR	–	pKd	< 5.00
O=C(NO)c1cncc(OS(=O)(=O)Oc2ccc(-n3ccnc3)cc2)c1	Histone deacetylase 7 (HDAC7, Homo sapiens, UniProt Q8WUI4)	enzyme activity	inhibitor	fluorescence	–	pIC50	5.29
CCCCc1ccc(CNc2nc(N(C)C)nc(N(C)C)c2/N=N/c2ccc(Cl)cc2)cc1	OfChi-h	enzyme activity	inhibitor	fluorescence	–	pKi	7.71
CC(=O)N[C@H]1Cc2ccc(cc2)OC/C=C\CNC(=O)C[C@@H](C(=O)N[C@@H](CCCNC(=N)N)C(=O)c2nc3ccccc3s2)NC(=O)[C@H](CC(C)C)NC1=O	F10	enzyme activity	inhibitor	absorbance	with preincubation	pIC50	5.50
Cn1c(=O)c2c(ncn2C)n(C)c1=O	SLC22A12	transporter uptake	inhibitor	radiometric	oocytes	pIC50	< 2.30
CC(=O)N[C@H]1Cc2ccc(cc2)OC/C=C/C[C@@H](C(=O)N[C@@H](CCCNC(=N)N)C(=O)c2nc3ccccc3s2)NC(=O)[C@H](CC(C)C)NC1=O	F10	enzyme activity	inhibitor	absorbance	with preincubation	pIC50	6.91
C[C@@H]1CN(c2ccc(-c3cc(C(=O)NCCOCCOCCOCCOCCNC(=O)Cn4cc(-c5[nH]cc(C(=O)N[C@@H](CC(N)=O)c6ccc(F)c(Cl)c6)c5-c5ccc(Cl)cc5F)cn4)ccc3F)cc2NC(=O)c2c[nH]c(=O)cc2C(F)(F)F)C[C@H](C)N1C	WDR5	binding	–	SPR	–	pKd	7.43
CN(C)c1nc(NCc2cccc(C(F)(F)F)c2)c(/N=N/c2ccc(Cl)cc2)c(N(C)C)n1	OfChi-h	enzyme activity	inhibitor	fluorescence	–	pIC50	6.52
Nc1ncnc2c1ncn2[C@@H]1O[C@H](CO)[C@@H](O)[C@H]1O	SLC22A12	transporter uptake	inhibitor	radiometric	oocytes	pIC50	< 2.00
